≈ marks a conversion by molar mass, not a printed value.
Assays:
[1] = molecular target: Cyclin-dependent kinase 2/cyclin A (Homo sapiens, UniProt P24941); assay: Inhibition of recombinant Cdk2/cyclin A using RbING as substrate after 2 hrs by luminescence assay; format: protein-complex assay
[2] = molecular target: T1, Receptor-type tyrosine-protein kinase FLT3 (Homo sapiens, UniProt P36888); assay: Inhibition of recombinant Flt3 using poly(Glu,Tyr) as substrate after 2 hrs by luminescence assay
T1 sequence (P36888 whole entry): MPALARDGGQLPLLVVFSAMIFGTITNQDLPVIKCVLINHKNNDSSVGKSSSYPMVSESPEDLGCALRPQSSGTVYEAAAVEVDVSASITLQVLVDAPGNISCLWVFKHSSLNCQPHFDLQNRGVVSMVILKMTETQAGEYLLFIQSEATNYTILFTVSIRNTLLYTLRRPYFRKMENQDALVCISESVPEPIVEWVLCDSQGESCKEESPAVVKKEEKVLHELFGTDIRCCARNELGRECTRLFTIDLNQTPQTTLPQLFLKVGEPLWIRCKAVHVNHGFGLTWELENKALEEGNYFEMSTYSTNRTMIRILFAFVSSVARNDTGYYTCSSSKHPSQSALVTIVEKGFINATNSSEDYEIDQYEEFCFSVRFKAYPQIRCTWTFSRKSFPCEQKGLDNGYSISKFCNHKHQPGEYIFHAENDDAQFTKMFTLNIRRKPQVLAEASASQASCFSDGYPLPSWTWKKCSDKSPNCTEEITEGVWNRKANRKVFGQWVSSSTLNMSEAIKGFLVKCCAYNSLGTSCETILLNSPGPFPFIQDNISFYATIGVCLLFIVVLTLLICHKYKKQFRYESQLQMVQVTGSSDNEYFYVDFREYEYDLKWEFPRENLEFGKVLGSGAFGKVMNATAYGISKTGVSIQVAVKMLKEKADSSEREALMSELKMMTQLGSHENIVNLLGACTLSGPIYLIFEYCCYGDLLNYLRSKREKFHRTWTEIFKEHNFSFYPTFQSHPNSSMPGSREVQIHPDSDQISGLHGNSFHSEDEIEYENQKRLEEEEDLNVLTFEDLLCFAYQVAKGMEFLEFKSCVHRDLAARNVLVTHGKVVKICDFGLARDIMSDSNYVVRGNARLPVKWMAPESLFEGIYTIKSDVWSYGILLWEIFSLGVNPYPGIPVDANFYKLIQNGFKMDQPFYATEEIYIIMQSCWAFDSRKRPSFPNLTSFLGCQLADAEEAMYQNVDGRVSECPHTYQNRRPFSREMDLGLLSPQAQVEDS

[3] = molecular target: Tyrosine-protein kinase JAK2 (Homo sapiens, UniProt O60674); assay: Inhibition of recombinant JAK2 using poly(Glu,Ala,Tyr) as substrate after 2 hrs by luminescence assay
Tyrosine-protein kinase JAK2, sequence (O60674 whole entry): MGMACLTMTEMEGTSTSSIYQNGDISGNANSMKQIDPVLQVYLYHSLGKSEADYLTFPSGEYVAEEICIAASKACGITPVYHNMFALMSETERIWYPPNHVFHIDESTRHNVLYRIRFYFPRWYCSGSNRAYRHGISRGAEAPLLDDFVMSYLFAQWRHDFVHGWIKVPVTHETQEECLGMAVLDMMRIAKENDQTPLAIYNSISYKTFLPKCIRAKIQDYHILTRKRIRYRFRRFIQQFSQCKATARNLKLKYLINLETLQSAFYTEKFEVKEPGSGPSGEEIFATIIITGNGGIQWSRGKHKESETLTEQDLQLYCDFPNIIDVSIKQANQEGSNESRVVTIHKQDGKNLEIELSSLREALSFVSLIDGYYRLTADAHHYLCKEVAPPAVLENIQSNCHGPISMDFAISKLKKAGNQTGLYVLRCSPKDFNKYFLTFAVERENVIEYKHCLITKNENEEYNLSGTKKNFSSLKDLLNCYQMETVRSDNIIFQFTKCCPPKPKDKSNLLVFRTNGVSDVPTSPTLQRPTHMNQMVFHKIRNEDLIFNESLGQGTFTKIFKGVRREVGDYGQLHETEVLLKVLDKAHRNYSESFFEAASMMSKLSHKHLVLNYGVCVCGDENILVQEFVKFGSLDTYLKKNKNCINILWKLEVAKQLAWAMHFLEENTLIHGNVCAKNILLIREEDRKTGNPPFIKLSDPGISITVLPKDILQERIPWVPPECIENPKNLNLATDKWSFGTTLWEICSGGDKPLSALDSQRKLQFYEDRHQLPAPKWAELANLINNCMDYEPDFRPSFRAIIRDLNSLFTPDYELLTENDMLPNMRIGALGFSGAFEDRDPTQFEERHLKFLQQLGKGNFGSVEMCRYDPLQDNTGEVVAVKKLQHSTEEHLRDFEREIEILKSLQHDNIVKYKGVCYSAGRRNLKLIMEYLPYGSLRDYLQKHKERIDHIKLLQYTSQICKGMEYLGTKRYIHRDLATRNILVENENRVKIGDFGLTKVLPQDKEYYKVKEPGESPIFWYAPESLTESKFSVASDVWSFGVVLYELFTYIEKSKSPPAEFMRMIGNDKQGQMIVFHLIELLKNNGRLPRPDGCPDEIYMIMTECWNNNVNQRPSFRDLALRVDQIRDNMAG

[4] = Solubility of the compound in PBS buffer at 250 uM at pH 7 by UV spectrophotometry; format: physicochemical
[5] = Oral bioavailability in nude mouse at 50 mg/kg; format: ADME, organism-based; settings: in vivo
HL-60 = assay: Antiproliferative activity against human HL60 cells after 48 hrs; format: functional, cell-based; settings: HL-60, 48 h
[6] = Half life in human liver microsomes at 5 uM by LC-MS/MS analysis; format: ADME, Microsome
Outline: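 5 μM with mouse, rat, dog or human liver microsomes (~0.87 mg/mL), 50 mM potassium phosphate pH 7.4, NADPH regeneration system, 37 °C.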

HCT-116 = assay: Antiproliferative activity against human HCT116 cells after 48 hrs; format: functional, cell-based; settings: HCT-116, 48 h

## C1=C/CN(Cc2ccccn2)Cc2cccc(c2)Nc2nccc(n2)-c2cccc(c2)OCC/1
[1]
  IC50: 480 nM
[2]
  IC50: 1450 nM
[3]
  IC50: 1350 nM

## COc1ccc2cc1OCC/C=C/CN(C)Cc1cccc(c1)Nc1nccc-2n1
[1]
  IC50: 2300 nM
[2]
  IC50: 310 nM
[3]
  IC50: 510 nM

## CCN(CC)CCOc1ccc2cc1CN(C)C/C=C/CCOc1cccc(c1)-c1ccnc(n1)N2
[4]
  solubility at 250 µM: 150 µg/mL (≈ 308 µM)
[1]
  IC50: 300 nM
[2]
  IC50: 30 nM
[3]
  IC50: 48 nM
[5]
  bioavailability: 5%

## CC(C)CN1C/C=C/CCOc2cccc(c2)-c2ccnc(n2)Nc2cccc(c2)C1
[1]
  IC50: 200 nM
[2]
  IC50: 190 nM
[3]
  IC50: 1500 nM

## CN1C/C=C/CCOc2cccc(c2)-c2ccnc(n2)Nc2cc(cc(NC(=O)C(F)(F)F)c2)C1
[1]
  IC50: 8 nM
[2]
  IC50: 19 nM
[3]
  IC50: 50 nM

## CN1C/C=C/CCOc2cccc(c2)-c2ccnc(n2)Nc2ccc(Cl)c(c2)C1
[1]
  IC50: 24 nM
[2]
  IC50: 77 nM
[3]
  IC50: 82 nM

## C1=C/CNc2cccc(c2)Nc2nccc(n2)-c2cccc(c2)OCC/1
[1]
  IC50: 150 nM
[2]
  IC50: 2900 nM
[3]
  IC50: 3300 nM

## CN1C/C=C/COCc2cccc(c2)-c2ccnc(n2)Nc2cccc(c2)C1
[1]
  IC50: 660 nM
[2]
  IC50: 210 nM
[3]
  IC50: 1700 nM

## CN1C/C=C/CCOc2cccc(c2)-c2cc(N3CCCC3)nc(n2)Nc2cccc(c2)C1
[1]
  IC50: > 10000 nM
[2]
  IC50: > 10000 nM
[3]
  IC50: > 10000 nM

## CC(C)(C)CN1C/C=C/CCOc2cccc(c2)-c2ccnc(n2)Nc2cccc(c2)C1
[1]
  IC50: > 10000 nM
[2]
  IC50: > 10000 nM
[3]
  IC50: > 10000 nM

## CN1C/C=C/CCOc2cccc(c2)-c2ccnc(n2)Nc2ccc(OCCN3CCCC3)c(c2)C1
[4]
  solubility at 250 µM: 150 µg/mL (≈ 309 µM)
[1]
  IC50: 250 nM
[2]
  IC50: 35 nM
[3]
  IC50: 56 nM

## COc1ccc2cc1CN(C)C/C=C/CCOc1cccc(c1)-c1ccnc(n1)N2
[1]
  IC50: 77 nM
[2]
  IC50: 66 nM
[3]
  IC50: 280 nM

## COc1cc2cc(c1OCCN1CCCC1)CN(C)C/C=C/CCOc1cccc(c1)-c1ccnc(n1)N2
[1]
  IC50: 6700 nM
[2]
  IC50: 98 nM
[3]
  IC50: 210 nM

## O=C(N1C/C=C/CCOc2cccc(c2)-c2ccnc(n2)Nc2cccc(c2)C1)C(F)(F)F
[1]
  IC50: > 10000 nM
[2]
  IC50: > 10000 nM
[3]
  IC50: > 10000 nM

## CN1C/C=C/CCOc2cccc(c2)-c2ccnc(n2)Nc2ccc(OCC(=O)N3CCCC3)c(c2)C1
[1]
  IC50: 390 nM
[2]
  IC50: 150 nM
[3]
  IC50: 140 nM

## CN1C/C=C/CCOc2cccc(c2)-c2ccnc(n2)Nc2ccc(OC(F)(F)F)c(c2)C1
[1]
  IC50: 57 nM
[2]
  IC50: 160 nM
[3]
  IC50: 150 nM

## CN1C/C=C/CNC(=O)c2cccc(c2)-c2ccnc(n2)Nc2cccc(c2)C1
[1]
  IC50: > 10000 nM
[2]
  IC50: > 10000 nM
[3]
  IC50: > 10000 nM

## CC(C)NCC(=O)N1C/C=C/CCOc2cccc(c2)-c2ccnc(n2)Nc2cccc(c2)C1
[4]
  solubility at 250 µM: 105 µg/mL (≈ 230 µM)
[1]
  IC50: 530 nM
[2]
  IC50: 140 nM

## CN1C/C=C/CCOc2cccc(c2)-c2ccnc(n2)Nc2ccc(OCCN3CCOCC3)c(c2)C1
[4]
  solubility at 250 µM: 154 µg/mL (≈ 307 µM)
[1]
  IC50: 300 nM
[2]
  IC50: 40 nM
[3]
  IC50: 120 nM

## FC(F)(F)CN1C/C=C/CCOc2cccc(c2)-c2ccnc(n2)Nc2ccc(OCCN3CCCC3)c(c2)C1
[1]
  IC50: > 10000 nM
[2]
  IC50: 110 nM
[3]
  IC50: 220 nM

## CN1C/C=C/COCc2cccc(c2)Nc2nccc(n2)-c2cccc(c2)C1
[1]
  IC50: 99 nM
[2]
  IC50: 310 nM
[3]
  IC50: 230 nM

## CCS(=O)(=O)c1ccc2cc1CN(C)C/C=C/CCOc1cccc(c1)-c1ccnc(n1)N2
[1]
  IC50: 22 nM
[2]
  IC50: 440 nM
[3]
  IC50: 100 nM

## CCS(=O)(=O)CCOc1ccc2cc1CN(C)C/C=C/CCOc1cccc(c1)-c1ccnc(n1)N2
[1]
  IC50: 170 nM
[2]
  IC50: 93 nM
[3]
  IC50: 110 nM

## CN1C/C=C/CCOc2cccc(c2)-c2ccnc(n2)Nc2cc(cc(NC(=O)N3CCOCC3)c2)C1
[1]
  IC50: 87 nM
[2]
  IC50: 37 nM
[3]
  IC50: 44 nM

## CN1C/C=C/CCOc2cccc(c2)-c2ccnc(n2)Nc2cc(N)cc(c2)C1
[1]
  IC50: 7 nM
[2]
  IC50: 19 nM
[3]
  IC50: 50 nM

## O=C1CC/C=C\COc2cccc(c2)-c2ccnc(n2)Nc2cccc(c2)N1
[1]
  IC50: 2600 nM
[2]
  IC50: 1020 nM
[3]
  IC50: 1750 nM

## C1=C/CN(CC2CC2)Cc2cccc(c2)Nc2nccc(n2)-c2cccc(c2)OCC/1
[1]
  IC50: 94 nM
[2]
  IC50: 270 nM
[3]
  IC50: 1500 nM

## CN1C/C=C/CC(=O)Nc2cccc(c2)-c2ccnc(n2)Nc2cccc(c2)C1
[1]
  IC50: 4600 nM
[2]
  IC50: 2750 nM
[3]
  IC50: > 10000 nM

## OCCN1C/C=C/CCOc2cccc(c2)-c2ccnc(n2)Nc2cccc(c2)C1
[1]
  IC50: 100 nM
[2]
  IC50: 350 nM

## CN1CCN(CCOc2ccc3cc2CN(C)C/C=C/CCOc2cccc(c2)-c2ccnc(n2)N3)CC1
[1]
  IC50: 900 nM
[2]
  IC50: 250 nM
[3]
  IC50: 220 nM

## COCCN1C/C=C/CCOc2cccc(c2)-c2ccnc(n2)Nc2cccc(c2)C1
[1]
  IC50: 410 nM
[2]
  IC50: 490 nM
[3]
  IC50: 1600 nM

## C1=C/CN(C2CC2)Cc2cccc(c2)Nc2nccc(n2)-c2cccc(c2)OCC/1
[2]
  IC50: 42 nM
[3]
  IC50: 90 nM

## CN1C/C=C/CCOc2cccc(c2)-c2ccnc(n2)Nc2ccc(OCCN3CCCCC3)c(c2)C1
[4]
  solubility at 250 µM: 146 µg/mL (≈ 292 µM)
[1]
  IC50: 260 nM
[2]
  IC50: 45 nM
[3]
  IC50: 62 nM

## CN1C/C=C/CCOc2cccc(c2)-c2ccnc(n2)Nc2ccc(N3CCOCC3)c(c2)C1
[4]
  solubility at 250 µM: 147 µg/mL (≈ 321 µM)
[1]
  IC50: 74 nM
[2]
  IC50: 71 nM
HL-60
  IC50: 76 nM
[3]
  IC50: 49 nM
[6]
  half-life at 5 µM: 21 min
HCT-116
  IC50: 410 nM

## CN1C/C=C/CCOc2cc(F)cc(c2)-c2ccnc(n2)Nc2cccc(c2)C1
[1]
  IC50: 9 nM
[2]
  IC50: 22 nM
[3]
  IC50: 160 nM

## C1=C/CNCc2cccc(c2)Nc2nccc(n2)-c2cccc(c2)OCC/1
[1]
  IC50: 21 nM
[2]
  IC50: 110 nM

## Cc1cc2nc(n1)Nc1cccc(c1)CN(C)C/C=C/CCOc1cccc-2c1
[1]
  IC50: 4700 nM
[2]
  IC50: 1700 nM
[3]
  IC50: > 10000 nM

## N#CCN1C/C=C/CCOc2cccc(c2)-c2ccnc(n2)Nc2ccc(OCCN3CCCC3)c(c2)C1
[1]
  IC50: 310 nM
[2]
  IC50: 29 nM
[3]
  IC50: 150 nM

## COCCOc1ccc2cc1CN(C)C/C=C/CCOc1cccc(c1)-c1ccnc(n1)N2
[1]
  IC50: 110 nM
[2]
  IC50: 25 nM
[3]
  IC50: 62 nM
